Measured values gathered from unrelated publications.
Protocols differ between the studies behind these lines.
Target: BMP-2-inducible protein kinase (BMP2K, Homo sapiens, UniProt Q9NSY1)

CN(c1nccc(-c2cnn3ncccc23)n1)C1CC1 — remaining binding (binding; 1 µM): 100%
FC(F)(F)Oc1cccc(-c2cnc3ccc(-c4ccncc4)nn23)c1 — remaining binding (binding, competition with immobilised ligand; 5 µM): 8.3%
O=C(c1ccc(Nc2ncc(Cl)c(-c3ccc(Cl)s3)n2)cc1)N1CCC(N2CCCC2)CC1 — remaining binding (binding, competition with immobilised ligand; 1 µM): 0.1%
Cc1cc(C)c(-n2ccn3nc(-c4cccnc4)cc23)cc1NC(=O)c1cc(C#N)cc(S(F)(F)(F)(F)F)c1 — remaining binding (cell-free assay, competition with immobilised ligand; 0.1 µM): 94.7%
CCN1CCN(Cc2ccc(C(=O)Nc3ccc(C)c(Oc4ccc5c(c4)CC(=O)N5)c3)cc2C(F)(F)F)CC1 — remaining binding (binding, competition with immobilised ligand; 1 µM): 100%
O=C(Nc1c[nH]nc1C(=O)NC1CCNCC1)c1cc(F)cc(F)c1 — remaining binding (binding, competition with immobilised ligand; 1 µM): 53%
N[C@H]1CCN(c2nccc(-c3cnn4ncccc34)n2)C1 — remaining binding (binding; 1 µM): 88%
Cc1nc(N2CC[C@@H](O)C2)ncc1-c1cc(C(F)(F)F)cc2[nH]ncc12 — remaining binding (binding, competition with immobilised ligand; 1 µM): 100%
C[C@@H](c1ccc(-n2cnc3c(N)ncnc32)cc1)N1CCc2nn(C)c(Cc3ccccc3)c2C1=O — remaining binding (binding, competition with immobilised ligand; 0.1 µM): 84%
CNC(=O)[C@@H]1CC[C@@H](n2c(-c3ccc4cnccc4c3)nc3ccc(C(=O)NCc4cccc(C(N)=O)c4)cc32)C1 — remaining binding (binding, competition with immobilised ligand; 1 µM): 95%
COc1ccnn2ncc(-c3ccnc(N(C)C)n3)c12 — remaining binding (binding; 1 µM): 100%
O=C1NC(c2ccccn2)Sc2ccccc21 (stereo not shown) — remaining binding (cell-free assay, competition with immobilised ligand; 1 µM): 88%
O=C(NCCCN1CCOCC1)c1ccc(Nc2nccc(-c3cc4ccccc4s3)n2)cc1 — remaining binding (binding, competition with immobilised ligand; 1 µM): 0.7%
O=C(O)[C@H]1[C@H](Cn2nnc3ccccc3c2=O)CC[C@@H]1C(=O)c1ccc(OCCC2CCOCC2)cc1 — remaining binding (cell-free assay, competition with immobilised ligand; 1 µM): 86%
CC1CCCN1c1nccc(-c2cnn3ncccc23)n1 (stereo not shown) — remaining binding (binding; 1 µM): 95%
O=C(c1ccc(Nc2ncc(Cl)c(-c3cc4ccccc4s3)n2)cc1)N1CCC(N2CCCC2)CC1 — remaining binding (binding, competition with immobilised ligand; 1 µM): 0%
FC(F)(F)c1ccc2c(c1)nc(-c1cccnc1)n2C1CC1 — remaining binding (cell-free assay, competition with immobilised ligand; 1 µM): 100%
COc1ncc2cc3ccccc3nc2c1C#N — remaining binding (cell-free assay, competition with immobilised ligand; 5 µM): 100%
F[C@@H]1CCN(c2nccc(-c3cnn4ncccc34)n2)C1 — remaining binding (binding; 1 µM): 100%
CN(C)c1ncnc(-c2ccc3nc(Nc4cc(CN5CCN(C(=O)CC(F)(F)F)CC5)ccn4)[nH]c3c2)c1Cl — remaining binding (cell-free assay, competition with immobilised ligand; 1 µM): 100%
C[C@@H]1CCN(c2nccc(-c3cnn4ncccc34)n2)C1 — remaining binding (binding; 1 µM): 97%
CCC(=O)N[C@@H]1CC[C@H](C(=O)N(C)c2ccc(-c3nc4ccccc4o3)cc2)C1 — remaining binding (cell-free assay, competition with immobilised ligand; 1 µM): 100%
